Data on 16 compounds can be found in ChEMBL document CHEMBL1122758, “Studies of the mode of action of antitumor triazenes and triazines. 6. 1-Aryl-3-(hydroxymethyl)-3-methyltriazenes: synthesis, chemistry, and antitumor properties” (J Med Chem, 1984).

Data set [1] in a line: In vitro biological stability and half-life was measured in phosphate buffer at a pH of 3.5 at 37 degree Centigrade. The settings on record: pH 3.5. The class given is physicochemical. The procedure, abridged:
(§1)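 Decomposition was tracked by UV spectroscopy as the fall in absorbance over time at the compound's λmax. Half-life came from the slope of a log plot of extent of decomposition against time, assuming first-order kinetics. Line 4 used Earl's buffer (NaCl, NaHCO3, glucose, KCl, NaH2PO4, HCl to pH 7.4). Lines 5-11 used Sorensen's phosphate buffer, with KH2PO4 and Na2HPO4 mixed to the stated pH.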

A short description of data set [2]: In vitro biological stability and half-life was measured in phosphate buffer at a pH of 2.5 at 37 degree Centigrade. In kind it is physicochemical. The conditions noted are these: pH 2.5. The procedure, abridged:
as §1

Data set [3] relates to Mus musculus. Put plainly: Compound was evaluated in vivo for antitumor activity against TLX5R Lymphoma implanted mice and percentage increase in life span (%ILS(T/C)) was reported at a optimal dose of 20 mg/Kg five times daily. The class given is functional.
A short description of data set [4]: In vitro biological stability and half-life was measured in phosphate buffer at a pH of 4.5 at 37 degree Centigrade. In kind it is physicochemical. The conditions noted are these: pH 4.5. The gist of the method: as §1
A short description of data set [5]: In vitro biological stability and half-life was measured in phosphate buffer at a pH of 7.4 at 37 degree Centigrade. In kind it is physicochemical. The settings on record: pH 7.4. The procedure, abridged:
as §1

Data set [6] deals with Mus musculus. Nature of the data set: Compound was evaluated in vivo for antitumor activity against TLX5S Lymphoma implanted mice and percentage increase in life span (%ILS(T/C)) was reported at a optimal dose of 20 mg/Kg. In kind it is functional.
The nature of data set [7]: In vitro biological stability and half-life was measured in phosphate buffer at a pH of 5.2 at 37 degree Centigrade. The class given is physicochemical. The conditions noted are these: pH 5.2. The procedure, abridged:
as §1

Data set [8] can be described thus: In vitro biological stability and half-life was measured by HPLC in Earl's buffer at a pH of 7.4 at 37 degree Centigrade. In kind it is physicochemical. The settings on record: pH 7.4. The procedure, abridged: (§2)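 Triazene incubated at 100 µg mL-1 in closed containers at 37 °C in pH 7.4 buffer: Earl's (NaCl, NaHCO3, glucose, KCl, NaH2PO4, HCl-adjusted) for line 1; 0.01 M Tris, HCl-adjusted, for line 2; Sorensen's KH2PO4/Na2HPO4 phosphate for line 3. Remaining triazene was followed by HPLC with 30% aqueous acetonitrile plus 0.1% diethylamine at 2 mL/min, and UV detection at the compound's λmax.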

Data set [9] can be described thus: In vitro biological stability and half-life was measured in phosphate buffer at a pH of 7.5 at 25 degree Centigrade. In kind it is physicochemical. The settings on record: pH 7.5. The gist of the method:
as §1

Data set [10] has as its system Mus musculus. Nature of the data set: Compound was evaluated in vivo for antitumor activity against TLX5R Lymphoma implanted mice and percentage increase in life span (%ILS(T/C)) was reported at a optimal dose of 5 mg/Kg five times daily.
A short description of data set [11]: In vitro biological stability and half-life was measured in Earl's buffer at a pH 7.4 of at 37 degree Centigrade. In kind it is physicochemical. The procedure, abridged:
as §1

Data set [12] is described as follows: In vitro biological stability and half-life was measured in phosphate buffer at a pH 7.5 of at 25 degree Centigrade. The class given is physicochemical. The gist of the method: as §1
Data set [13] can be described thus: In vitro biological stability and half-life was measured by HPLC in TRIS buffer at a pH of 7.4 at 37 degree Centigrade. The conditions noted are these: pH 7.4. In kind it is physicochemical. The gist of the method: as §2
A short description of data set [14]: In vitro biological stability and half-life was measured by HPLC in phosphate buffer at a pH of 7.4 at 37 degree Centigrade. The conditions noted are these: pH 7.4. In kind it is physicochemical. The gist of the method:
as §2

Regarding `CC(=O)c1ccc(/N=N/N(C)C)cc1`, the half-life in [1] was 11.8 min; in data set [2] it was 1.23 min; in data set [4], 108 min; in data set [5], greater than 1440 min; in data set [7], greater than 1440 min. Further, the “ILS (T/C)” value in [3] amounted to 0%; in [6], 65%.

`CCN=NNc1ccc(C(C)=O)cc1`: the half-life in data set [8] was found to be 15.1 min.

Take `CN/N=N/c1ccc(C(=O)OC)cc1`: the half-life in [9] was found to be 35 min; in [5], 12.1 min. Besides, the entries for the “ILS (T/C)” value in data set [3] and in data set [6] were 4% and 87%, respectively.

On to `COC(=O)c1ccc(/N=N/N(C)C)cc1`, for which, in [9], the half-life was greater than 1440 min. The “ILS (T/C)” value in data set [3] is 0%; in data set [6] it was 58%.

For `COC(=O)c1ccc(/N=N/N(C)CO)cc1`, the half-life amounted to 22 min in data set [9] and 12.6 min in [5]. Also, the results for the “ILS (T/C)” value in data set [6] and in [10] were 120% and 0%, respectively.

Compound `CCN=NNc1ccc(C#N)cc1` showed a half-life in [11] of 18.3 min.

In turn, `CCN(CO)N=Nc1ccc(C(=O)OC)cc1` showed a half-life in [12] of 7 min.

With `CC(=O)c1ccc(/N=N/N(C)CO)cc1`, the half-life in data set [5] worked out at 14.5 min. Further, the “ILS (T/C)” value in [6] is 72%.

Consider `CN=NNc1ccc(C(C)=O)cc1`, for which the half-life in [8] came out at 66.6 min; in data set [13] it was 36.2 min; in [14], 15.1 min; in [5], 13.8 min.

In turn, `CN=NNc1ccc(C#N)cc1` returned a half-life in data set [11] of 99 min.

In turn, `COC(=O)c1ccc(/N=N/N(C)COC(=O)c2ccccc2)cc1` showed a half-life in [9] of 26.5 min. Also, the “ILS (T/C)” value in data set [6] was determined as 31%.

Take `CN(CO)/N=N/c1ccc(C(N)=O)cc1`: the “ILS (T/C)” value in [6] is 62%.

On to `CCN=NNc1ccc(C(=O)OC)cc1`, for which the half-life in [12] worked out at 9 min.

`CCN(CO)/N=N/c1ccc(C#N)cc1`: in data set [6], the “ILS (T/C)” value was found to be 0%.

Turning to `C/N=N/Nc1ccccc1`, the half-life in data set [5] is 3.5 min.

Take `CN(CO)/N=N/c1ccc(C#N)cc1`: the “ILS (T/C)” value in data set [6] was determined as 54%.

For orientation: half-life means the time in which the quantity being followed falls by half.
